Data as given in ChEMBL document CHEMBL3632581, “Dimers of Melampomagnolide B Exhibit Potent Anticancer Activity against Hematological and Solid Tumor Cells” (J Med Chem, 2015).

Tests used:
[1] = test system: HL-60(TB); test: Cytotoxicity against human HL-60(TB) cells after 48 hrs by SRB assay; type: functional; conditions: HL-60, 48 h
In short: (§1)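 NCI-60 five-dose screen at 10−8 to 10−4 M. Cells were plated at 5,000–40,000/well in RPMI 1640 with 5% FBS and 2 mM L-glutamine, then preincubated 24 h, and time-zero plates were TCA-fixed. Compound was added from DMSO stocks and exposed 48 h at 37 °C. Cells were TCA-fixed, SRB-stained, and read at 515 nm. LC50 is the concentration halving the cell population through cell death.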

[2] = test system: K562; test: Cytotoxicity against human K562 cells after 48 hrs by SRB assay; type: functional; conditions: K562, 48 h; in short: as §1
[3] = test system: SR; test: Cytotoxicity against human SR cells after 48 hrs by SRB assay; type: functional
In short: (§2)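 NCI-60 screen: cells grown in RPMI 1640 with 5% FBS and 2 mM L-glutamine, plated at 5,000–40,000 cells/well by doubling time, and preincubated 24 h at 37 °C before drug. Drug was diluted from DMSO stock and given at five concentrations, 10−4 to 10−8 M, for 48 h. Cells fixed with cold TCA, SRB stained, OD read at 515 nm against time-zero and vehicle plates. LC50 taken as the concentration that halves cell population through cell death.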

[4] = test system: A549; test: Cytotoxicity against human A549 cells after 48 hrs by SRB assay; type: functional; conditions: A549, 48 h; in short: as §1
[5] = test system: HOP-92; test: Cytotoxicity against human HOP92 cells after 48 hrs by SRB assay; type: functional; conditions: HOP-92, 48 h; in short: as §1
[6] = test system: NCI-H460; test: Cytotoxicity against human NCI-H460 cells after 48 hrs by SRB assay; type: functional; conditions: NCI-H460, 48 h; in short: as §1
[7] = test system: NCI-H522; test: Cytotoxicity against human NCI-H522 cells after 48 hrs by SRB assay; type: functional; conditions: NCI-H522, 48 h; in short: as §1
[8] = test system: COLO 205; test: Cytotoxicity against human COLO205 cells after 48 hrs by SRB assay; type: functional; conditions: COLO 205, 48 h; in short: as §1
[9] = test system: SW-620; test: Cytotoxicity against human SW620 cells after 48 hrs by SRB assay; type: functional; conditions: SW-620, 48 h; in short: as §2
[10] = test system: SF-539; test: Cytotoxicity against human SF539 cells after 48 hrs by SRB assay; type: functional; conditions: SF-539, 48 h; in short: as §1
[11] = test system: SNB-75; test: Cytotoxicity against human SNB75 cells after 48 hrs by SRB assay; type: functional; conditions: SNB-75, 48 h; in short: as §1
[12] = test system: Malme-3M; test: Cytotoxicity against human MALME-3M cells after 48 hrs by SRB assay; type: functional; in short: as §1
[13] = test system: M14; test: Cytotoxicity against human M14 cells after 48 hrs by SRB assay; type: functional; conditions: M14, 48 h; in short: as §1
[14] = test system: MDA-MB-435; test: Cytotoxicity against human MDA-MB-435 cells after 48 hrs by SRB assay; type: functional; conditions: MDA-MB-435, 48 h; in short: as §1
[15] = test system: SK-MEL-28; test: Cytotoxicity against human SK-MEL-28 cells after 48 hrs by SRB assay; type: functional; conditions: SK-MEL-28, 48 h; in short: as §1
[16] = test system: SK-MEL-5; test: Cytotoxicity against human SK-MEL-5 cells after 48 hrs by SRB assay; type: functional; conditions: SK-MEL-5, 48 h; in short: as §1
[17] = test system: UACC-257; test: Cytotoxicity against human UACC257 cells after 48 hrs by SRB assay; type: functional; conditions: UACC-257, 48 h; in short: as §2
[18] = test system: OVCAR-4; test: Cytotoxicity against human OVCAR4 cells after 48 hrs by SRB assay; type: functional; conditions: OVCAR-4, 48 h; in short: as §1
[19] = test system: SK-OV-3; test: Cytotoxicity against human SKOV3 cells after 48 hrs by SRB assay; type: functional; conditions: SK-OV-3, 48 h; in short: as §1
[20] = test system: 786-0; test: Cytotoxicity against human 786-0 cells after 48 hrs by SRB assay; type: functional; conditions: 786-0, 48 h; in short: as §1
[21] = test system: A498; test: Cytotoxicity against human A498 cells after 48 hrs by SRB assay; type: functional; conditions: A498, 48 h; in short: as §1
[22] = test system: ACHN; test: Cytotoxicity against human ACHN cells after 48 hrs by SRB assay; type: functional; in short: as §1
[23] = test system: CAKI-1; test: Cytotoxicity against human Caki1 cells after 48 hrs by SRB assay; type: functional; conditions: CAKI-1, 48 h; in short: as §1
[24] = test system: TK-10; test: Cytotoxicity against human TK10 cells after 48 hrs by SRB assay; type: functional; conditions: TK-10, 48 h; in short: as §2
[25] = test system: UO-31; test: Cytotoxicity against human UO31 cells after 48 hrs by SRB assay; type: functional; conditions: UO-31, 48 h; in short: as §2
[26] = test system: PC-3; test: Cytotoxicity against human PC3 cells after 48 hrs by SRB assay; type: functional; conditions: PC-3, 48 h; in short: as §1
[27] = test system: DU-145; test: Cytotoxicity against human DU145 cells after 48 hrs by SRB assay; type: functional; conditions: DU-145, 48 h; in short: as §1
[28] = Cytotoxicity against human Hs 578T cells after 48 hrs by SRB assay; type: functional; in short: as §1
[29] = test system: BT-549; test: Cytotoxicity against human BT549 cells after 48 hrs by SRB assay; type: functional; conditions: BT-549, 48 h; in short: as §1
[30] = Antileukemic activity against human AML01 cells after 24 hrs by annexin V/7-AAD staining-based flow cytometric analysis; type: functional, cell-based
In short: (§3)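 Primary AML specimens from consenting donors, isolated by Ficoll-Paque gradient and sometimes cryopreserved. Cells were held 1 h in serum-free IMDM with 20% BIT 9500, LDL and β-mercaptoethanol before drug (DMSO stock diluted in PBS, ≤0.5% DMSO final). Exposure was 24 h over 0.5-10 μM. Annexin V/7-AAD double-negative cells, normalized to vehicle, gave the EC50. Run in triplicate.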

[31] = Antileukemic activity against human AML02 cells after 24 hrs by annexin V/7-AAD staining-based flow cytometric analysis; type: functional, cell-based; in short: as §3
[32] = Antileukemic activity against human AML04 cells after 24 hrs by annexin V/7-AAD staining-based flow cytometric analysis; type: functional, cell-based; in short: as §3
[33] = Cytotoxicity against hematopoietic progenitor cells isolated from human umbilical cord blood by annexin V staining-based flow cytometric analysis; type: cell-based
In short: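 Cord-blood mononuclear cells from Ficoll-Paque were plated in serum-free medium, with drug from a DMSO stock (≤0.5% DMSO final). Cells were stained for CD34, CD45 and annexin V. The non-apoptotic fraction (annexin V-negative within the CD34+CD45dim compartment) was normalized to vehicle, and EC50 was fitted where possible. Triplicate.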

[34] = Potency index, ratio of parthenolide EC50 to compound EC50 for human M9-ENL1 cells; type: functional
[35] = read-out: LC50 (the source's name)

For `C=C1C(=O)O[C@H]2[C@H]1CC/C(COC(=O)NCCCCCCCCNC(=O)OC/C1=C/CC[C@@]3(C)O[C@H]3[C@H]3OC(=O)C(=C)[C@@H]3CC1)=C\CC[C@@]1(C)O[C@@H]21`, the GI50 [1] was 260 nM, the CC50 [1, 35] was > 100000 nM and the GI50 [2] was 340 nM. The CC50 [2, 35] was > 100000 nM, the GI50 [3] was 310 nM and the CC50 [3, 35] was > 100000 nM. The GI50 [4] was 1700 nM, the CC50 [4, 35] was 7260 nM and the GI50 [5] was 170 nM. For the same compound, the CC50 [5, 35] was 2290 nM, the GI50 [6] was 1750 nM and the CC50 [6, 35] was 9020 nM. The GI50 [7] was 180 nM, the CC50 [7, 35] was 890 nM and the GI50 [8] was 300 nM. The CC50 [8, 35] was 3990 nM, the GI50 [9] was 230 nM and the CC50 [9, 35] was 3370 nM. The GI50 [10] was 230 nM, the CC50 [10, 35] was 2260 nM and the GI50 [11] was 1250 nM. For the same compound, the CC50 [11, 35] was 9840 nM, the GI50 [12] was 190 nM and the CC50 [12, 35] was 920 nM. The GI50 [13] was 270 nM, the CC50 [13, 35] was 4530 nM and the GI50 [14] was 240 nM. For the same compound, the CC50 [14, 35] was 3740 nM, the GI50 [15] was 200 nM and the CC50 [15, 35] was 2120 nM. The GI50 [16] was 1210 nM, the CC50 [16, 35] was 5530 nM and the GI50 [17] was 840 nM. It also gave a CC50 [17, 35] of 8510 nM, a GI50 [18] of 520 nM and a CC50 [18, 35] of 4630 nM. It also gave a GI50 [19] of 3640 nM, a CC50 [19, 35] of 35100 nM and a GI50 [20] of 240 nM. The CC50 [20, 35] was 2930 nM, the GI50 [21] was 1690 nM and the CC50 [21, 35] was 5830 nM. For the same compound, the GI50 [22] was 250 nM, the CC50 [22, 35] was 2850 nM and the GI50 [23] was 650 nM. It also gave a CC50 [23, 35] of 4790 nM, a GI50 [24] of 280 nM and a CC50 [24, 35] of 2950 nM. The GI50 [25] was 880 nM, the CC50 [25, 35] was 4900 nM and the GI50 [26] was 380 nM. For the same compound, the LC50 (concentration killing half the cell population) [26] was 5200 nM, the GI50 [27] was 1100 nM and the LC50 (concentration killing half the cells) [27] was 4810 nM. For the same compound, the GI50 [28] was 1170 nM, the CC50 [28, 35] was > 100000 nM and the GI50 [29] was 250 nM. For the same compound, the LC50 [29] was 3570 nM, the EC50 [30] was 2600 nM and the EC50 [31] was 1200 nM. For the same compound, the EC50 [32] was 3700 nM, the EC50 [33] was > 10000 nM and the “Ratio EC50” value [34] was 2.
